Test results published in ChEMBL document CHEMBL4842338, “System-oriented optimization of multi-target 2,6-diaminopurine derivatives: Easily accessible broad-spectrum antivirals active against flaviviruses, influenza virus and SARS-CoV-2” (Eur J Med Chem, 2021).
Activity calls are given as the source filed them. No cut-off for these calls is given here.

Columns and labels:
Huh-7 = experiment: (§1) Cytotoxicity against human Huh-7 cells assessed as reduction in cell viability by Celltiter-Glo luminescent cell viability assay; format: cell-based; conditions: huh-7
Method in brief: (§2)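 Compound-exposed cells assessed by CellTiter-Glo luminescence versus DMSO control; CC50 from dose-response.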

dengue virus type 2 [1] = experiment: Antiviral activity against Dengue virus serotype 2 New Guinea C infected in pre-seeded Huh-7 cells assessed as inhibition of viral replication incubated for 72 hrs by immunodetection based secondary yield reduction assay; format: functional, organism-based
Zika virus = experiment: Antiviral activity against Zika virus H/PF/2013 infected in pre-seeded Huh-7 cells assessed as inhibition of viral replication incubated for 72 hrs by immunodetection based secondary yield reduction assay; format: functional, organism-based; conditions: H/PF/2013, Huh-7, 72 h
[2] = Selectivity index, ratio of CC50 for human Huh-7 cells to IC50 for Dengue virus serotype 2 New Guinea C infected in pre-seeded Huh-7 cells assessed as inhibition of viral replication incubated for 72 hrs by immunodetection based secondary yield reduction assay; format: toxicity, cell-based; conditions: read-out: Selectivity Index
[3] = Selectivity index, ratio of CC50 for human Huh-7 cells to IC50 for Zika virus H/PF/2013 infected in pre-seeded Huh-7 cells assessed as inhibition of viral replication incubated for 72 hrs by immunodetection based secondary yield reduction assay; format: toxicity, cell-based; conditions: read-out: Selectivity Index
West Nile virus [4] = experiment: Antiviral activity against West Nile virus lineage 1 (Italy/2009) infected in pre-seeded Huh-7 cells assessed as inhibition of viral replication incubated for 48 hrs by immunodetection based direct yield reduction assay; format: functional, organism-based
[5] = as §1; format: cell-based; conditions: Huh-7 cells; method in brief: as §2
dengue virus type 2 [6] = experiment: Antiviral activity against Dengue virus serotype 2 New Guinea C infected in pre-seeded Huh-7 cells assessed as inhibition of viral replication incubated for 72 hrs by immunodetection based direct yield reduction assay; format: functional, organism-based; conditions: Dengue virus, New Guinea C, Huh-7, 72 h; read-out: IC50
[7] = Selectivity index, ratio of CC50 for human Huh-7 cells to IC50 for Dengue virus serotype 2 New Guinea C infected in pre-seeded Huh-7 cells assessed as inhibition of viral replication incubated for 72 hrs by immunodetection based direct yield reduction assay; format: toxicity, cell-based; conditions: read-out: Selectivity Index
Method in brief: (§3)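 Direct yield reduction in Huh7 cells (7000/well), infected with 50 TCID₅₀ of DENV or ZIKV, or 25 TCID₅₀ of WNV. Adsorption 1 h at 37 °C, then virus removed and serial compound dilutions added. Incubated 72 h (DENV, ZIKV) or 48 h (WNV). Viral antigen immunodetected on the monolayer. IC₅₀ by non-linear regression, mean of three experiments. SI = CC₅₀ (Huh7, CellTiter-Glo luminescence)/IC₅₀.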

West Nile virus [8] = experiment: Antiviral activity against West Nile virus lineage 1 (Italy/2009) infected in pre-seeded Huh-7 cells assessed as inhibition of viral replication incubated for 48 hrs by immunodetection based plaque reduction assay; format: functional, organism-based; conditions: Huh-7, 48 h
[9] = Selectivity index, ratio of CC50 for human Huh-7 cells to IC50 for West Nile virus lineage 1 (Italy/2009) infected in pre-seeded Huh-7 cells assessed as inhibition of viral replication incubated for 48 hrs by immunodetection based direct yield reduction assay; format: toxicity, cell-based; conditions: read-out: Selectivity Index; method in brief: as §3
[10] = Selectivity index, ratio of CC50 for human Huh-7 cells to IC50 for West Nile virus lineage 1 (Italy/2009) infected in pre-seeded Huh-7 cells assessed as inhibition of viral replication incubated for 48 hrs by immunodetection based plaque reduction assay; format: toxicity, cell-based; conditions: read-out: Selectivity Index
CDK9/cyclin T1 = CDK9/cyclin T1 (Homo sapiens, UniProt P50750); experiment: Inhibition of human full length CDK9/ His-tagged cT1 assessed as residual activity at 5 uM using CDKtide as a substrate in the presence of BSA incubated for 10 mins by scintillation counting analysis relative to control; format: protein-complex assay; conditions: full length CDK9/His-tagged cyclin T1 complex, probe CDKtide, read-out: Activity
Method in brief: (§4)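 Compounds at fixed 5 μM; 10–50 ng kinase, substrate and NP-40/BSA per supplementary table, 10 μL at 30 °C for 10 min in low-binding tubes. Reactions spotted on filter, dried, scintillation counted. Mean ± SD of two independent experiments.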

[11] = Inhibition of full length ZIKV NS5-MTase domain using 7MeGpppAC4 as a substrate incubated for 30 mins by filter binding assay; set-up: species or system Zika virus
[12] = target: PIK3CA (Phosphatidylinositol 4,5-bisphosphate 3-kinase catalytic subunit alpha isoform) (Homo sapiens, UniProt P42336); experiment: Inhibition of human full length PIK3CA assessed as residual activity at 5 uM using PI:PS (1:3) as a substrate incubated for 10 mins by scintillation counting analysis relative to control; conditions: full length PIK3CA enzyme, probe PI:PS (1:3), read-out: Activity
Method in brief: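 Radiometric kinase reaction with 10–50 ng enzyme and compound fixed at 5 μM, 10 μL at 30 °C for 10 min. Reactions spotted on filter and counted by scintillation. Residual activity is the mean ± SD of two independent experiments.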

[13] = target: Fyn (Tyrosine-protein kinase Fyn) (Homo sapiens, UniProt P06241); experiment: Inhibition of human recombinant N terminal His6 tagged full length Fyn assessed as residual activity at 5 uM using […] as a substrate in the presence of NP-40 incubated for 10 mins by scintillation counting analysis relative to control; conditions: probe […], read-out: Activity; method in brief: as §4
[14] = target: Abl (Tyrosine-protein kinase ABL1) (Homo sapiens, UniProt P00519); experiment: Inhibition of human recombinant N terminal His6 tagged Abl (27 to end residue) assessed as residual activity at 5 uM using KKGEAIYAADFA-NH2 as a substrate in the presence of NP-40 incubated for 10 mins by scintillation counting analysis relative to control; conditions: probe KKGEAIYAADFA-NH2, read-out: Activity; method in brief: as §4
[15] = Antioxidant activity assessed as inhibition of ABTS radical scavenging activity at 10 uM to 1 mM measured after 10 mins; format: functional
Method in brief: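 ABTS radical solution diluted in ethanol (1:100) to A734 0.70; 3.0 mL mixed with 30 μL sample in DMSO at 10 μM–1 mM; A734 read after exactly 10 min; ascorbic acid reference; % scavenging = (A0−As)/A0×100.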

[16] = target: Src (Proto-oncogene tyrosine-protein kinase Src) (Homo sapiens, UniProt P12931); experiment: Inhibition of human recombinant N terminal His6 tagged full length Src assessed as residual activity at 5 uM using KVEKIGEGTYGVVYK as a substrate in the presence of NP-40 incubated for 10 mins by scintillation counting analysis relative to control; conditions: probe KVEKIGEGTYGVVYK, read-out: Activity; method in brief: as §4
[17] = Inhibition of full length ZIKA virus NS5 RNA dependent RNA polymerase incubated for 10 mins by picogreen staining based fluorescent analysis (Rvb= 1+/-0.2 uM)
[18] = Inhibition of Dengue virus 2 […] RNA dependent RNA polymerase incubated for 10 mins by picogreen staining based fluorescent analysis (Rvb= 0.27+/-0.03 uM); set-up: species or system dengue virus type 2
[19] = Inhibition of DENV NS5-MTase domain using GpppA2'OMe-RNA74 as a substrate incubated for 30 mins by filter binding assay; set-up: species or system dengue virus type 2; conditions: read-out: IC50
Method in brief: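 MTase (1 μM) incubated with increasing inhibitor in 40 mM Tris-HCl pH 7.5, 5 mM DTT, 10 μM AdoMet ([3H]-labelled), 0.5 μM GpppA2′OMe-RNA74 substrate, 30 °C for 30 min; stopped in ice-cold 100 μM AdoHcy; DEAE filter binding, scintillation counting.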

[20] = Inhibition of full length Dengue virus 2 NS5 RNA dependent RNA polymerase incubated for 10 mins by picogreen staining based fluorescent analysis (Rvb= 0.32+/-0.05 uM); set-up: species or system dengue virus type 2
[21] = Dengue virus, New Guinea C, Huh-7, 72 h, read-out: IC50
[22] = West Nile virus, lineage 1 (Italy/2009), Huh-7, 48 h, read-out: IC50

Chain of Abl (Tyrosine-protein kinase ABL1) (P00519 whole entry): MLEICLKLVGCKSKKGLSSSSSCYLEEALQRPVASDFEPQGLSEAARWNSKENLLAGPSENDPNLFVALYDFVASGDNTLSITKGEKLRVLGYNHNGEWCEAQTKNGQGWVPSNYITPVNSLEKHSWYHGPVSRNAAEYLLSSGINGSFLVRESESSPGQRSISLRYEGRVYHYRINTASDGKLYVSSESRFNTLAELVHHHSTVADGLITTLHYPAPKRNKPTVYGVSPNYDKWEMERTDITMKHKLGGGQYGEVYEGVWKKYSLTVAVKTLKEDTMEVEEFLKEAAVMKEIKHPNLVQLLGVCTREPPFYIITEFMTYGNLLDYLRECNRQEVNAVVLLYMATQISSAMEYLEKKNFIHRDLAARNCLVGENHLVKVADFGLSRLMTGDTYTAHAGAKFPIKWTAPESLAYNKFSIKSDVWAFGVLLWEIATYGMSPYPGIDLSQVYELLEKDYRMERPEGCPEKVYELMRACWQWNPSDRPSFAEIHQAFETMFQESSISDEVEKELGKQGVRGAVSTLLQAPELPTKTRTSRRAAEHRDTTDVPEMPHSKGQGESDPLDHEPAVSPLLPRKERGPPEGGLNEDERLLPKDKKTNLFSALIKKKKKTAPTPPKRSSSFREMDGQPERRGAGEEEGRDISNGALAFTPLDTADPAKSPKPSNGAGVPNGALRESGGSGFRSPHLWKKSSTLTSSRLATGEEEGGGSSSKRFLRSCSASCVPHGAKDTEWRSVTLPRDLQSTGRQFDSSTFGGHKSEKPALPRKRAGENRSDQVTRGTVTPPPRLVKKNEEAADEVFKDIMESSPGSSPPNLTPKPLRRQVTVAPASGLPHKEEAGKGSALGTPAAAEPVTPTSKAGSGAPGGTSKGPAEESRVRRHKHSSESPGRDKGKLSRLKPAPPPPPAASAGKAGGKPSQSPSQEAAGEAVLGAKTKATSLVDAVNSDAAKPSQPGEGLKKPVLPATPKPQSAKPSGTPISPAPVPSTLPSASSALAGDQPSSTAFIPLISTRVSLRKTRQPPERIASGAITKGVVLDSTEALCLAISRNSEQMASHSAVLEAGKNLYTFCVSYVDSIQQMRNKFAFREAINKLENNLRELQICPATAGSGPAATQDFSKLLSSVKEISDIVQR
Chain of CDK9/cyclin T1 (O60563 whole entry): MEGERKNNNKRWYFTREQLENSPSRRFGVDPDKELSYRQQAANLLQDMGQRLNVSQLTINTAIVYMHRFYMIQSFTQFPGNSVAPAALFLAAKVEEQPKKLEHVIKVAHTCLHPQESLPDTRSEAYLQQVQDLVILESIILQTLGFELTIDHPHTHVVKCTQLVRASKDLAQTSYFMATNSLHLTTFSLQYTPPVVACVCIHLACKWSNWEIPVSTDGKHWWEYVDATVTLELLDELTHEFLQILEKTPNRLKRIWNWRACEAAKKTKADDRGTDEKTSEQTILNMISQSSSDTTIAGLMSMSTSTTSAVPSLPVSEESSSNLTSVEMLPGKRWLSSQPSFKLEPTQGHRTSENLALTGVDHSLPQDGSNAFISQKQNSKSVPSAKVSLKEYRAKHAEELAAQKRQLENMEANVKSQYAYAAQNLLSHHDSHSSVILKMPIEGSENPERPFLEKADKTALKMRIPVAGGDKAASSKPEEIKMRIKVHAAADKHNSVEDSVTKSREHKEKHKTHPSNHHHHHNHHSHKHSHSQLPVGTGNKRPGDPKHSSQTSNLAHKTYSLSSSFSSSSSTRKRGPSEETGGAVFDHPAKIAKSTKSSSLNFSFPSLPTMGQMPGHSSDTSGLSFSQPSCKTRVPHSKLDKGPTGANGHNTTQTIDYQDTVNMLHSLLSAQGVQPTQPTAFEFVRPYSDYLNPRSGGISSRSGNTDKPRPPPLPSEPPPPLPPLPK
Chain of CDK9/cyclin T1 (P50750 whole entry): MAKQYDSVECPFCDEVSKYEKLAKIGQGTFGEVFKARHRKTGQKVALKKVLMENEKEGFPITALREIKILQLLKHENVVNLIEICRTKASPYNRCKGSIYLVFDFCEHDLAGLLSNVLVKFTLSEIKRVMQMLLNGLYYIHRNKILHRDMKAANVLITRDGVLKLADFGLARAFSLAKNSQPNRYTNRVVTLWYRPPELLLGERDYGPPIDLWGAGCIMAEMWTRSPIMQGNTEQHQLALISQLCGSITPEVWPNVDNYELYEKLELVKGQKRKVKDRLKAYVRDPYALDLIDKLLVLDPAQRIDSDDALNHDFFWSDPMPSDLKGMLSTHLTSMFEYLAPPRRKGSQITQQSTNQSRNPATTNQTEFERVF
Chain of Fyn (Tyrosine-protein kinase Fyn) (P06241 whole entry): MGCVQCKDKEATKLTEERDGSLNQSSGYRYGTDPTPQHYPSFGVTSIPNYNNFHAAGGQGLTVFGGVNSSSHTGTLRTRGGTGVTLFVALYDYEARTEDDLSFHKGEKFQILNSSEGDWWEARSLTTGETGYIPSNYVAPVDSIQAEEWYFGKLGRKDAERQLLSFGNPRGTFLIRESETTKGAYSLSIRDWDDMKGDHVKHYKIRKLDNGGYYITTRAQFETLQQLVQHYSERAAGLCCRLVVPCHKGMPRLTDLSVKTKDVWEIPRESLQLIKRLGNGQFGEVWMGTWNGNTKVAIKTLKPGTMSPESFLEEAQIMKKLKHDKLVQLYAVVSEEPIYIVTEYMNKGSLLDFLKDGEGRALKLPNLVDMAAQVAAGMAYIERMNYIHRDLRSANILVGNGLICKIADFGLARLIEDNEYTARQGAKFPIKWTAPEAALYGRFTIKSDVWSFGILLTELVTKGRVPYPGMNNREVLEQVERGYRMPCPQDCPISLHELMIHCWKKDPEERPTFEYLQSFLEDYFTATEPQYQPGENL
Chain of Src (Proto-oncogene tyrosine-protein kinase Src) (P12931 2-536 limits assumed): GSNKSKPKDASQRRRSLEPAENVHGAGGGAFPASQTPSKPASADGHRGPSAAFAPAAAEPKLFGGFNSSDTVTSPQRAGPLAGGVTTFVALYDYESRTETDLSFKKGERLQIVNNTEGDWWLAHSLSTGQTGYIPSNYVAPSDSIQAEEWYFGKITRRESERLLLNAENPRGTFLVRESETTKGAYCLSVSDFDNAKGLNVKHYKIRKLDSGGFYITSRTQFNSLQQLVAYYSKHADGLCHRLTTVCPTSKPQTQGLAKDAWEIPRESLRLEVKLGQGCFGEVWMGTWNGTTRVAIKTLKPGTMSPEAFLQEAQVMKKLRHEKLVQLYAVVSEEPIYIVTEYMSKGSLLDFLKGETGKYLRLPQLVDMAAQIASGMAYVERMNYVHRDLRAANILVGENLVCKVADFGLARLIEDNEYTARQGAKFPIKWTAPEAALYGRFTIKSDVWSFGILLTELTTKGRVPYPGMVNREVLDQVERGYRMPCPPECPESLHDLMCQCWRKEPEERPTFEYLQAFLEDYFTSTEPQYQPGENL
Chain of PIK3CA (Phosphatidylinositol 4,5-bisphosphate 3-kinase catalytic subunit alpha isoform) (P42336 whole entry, canonical isoform): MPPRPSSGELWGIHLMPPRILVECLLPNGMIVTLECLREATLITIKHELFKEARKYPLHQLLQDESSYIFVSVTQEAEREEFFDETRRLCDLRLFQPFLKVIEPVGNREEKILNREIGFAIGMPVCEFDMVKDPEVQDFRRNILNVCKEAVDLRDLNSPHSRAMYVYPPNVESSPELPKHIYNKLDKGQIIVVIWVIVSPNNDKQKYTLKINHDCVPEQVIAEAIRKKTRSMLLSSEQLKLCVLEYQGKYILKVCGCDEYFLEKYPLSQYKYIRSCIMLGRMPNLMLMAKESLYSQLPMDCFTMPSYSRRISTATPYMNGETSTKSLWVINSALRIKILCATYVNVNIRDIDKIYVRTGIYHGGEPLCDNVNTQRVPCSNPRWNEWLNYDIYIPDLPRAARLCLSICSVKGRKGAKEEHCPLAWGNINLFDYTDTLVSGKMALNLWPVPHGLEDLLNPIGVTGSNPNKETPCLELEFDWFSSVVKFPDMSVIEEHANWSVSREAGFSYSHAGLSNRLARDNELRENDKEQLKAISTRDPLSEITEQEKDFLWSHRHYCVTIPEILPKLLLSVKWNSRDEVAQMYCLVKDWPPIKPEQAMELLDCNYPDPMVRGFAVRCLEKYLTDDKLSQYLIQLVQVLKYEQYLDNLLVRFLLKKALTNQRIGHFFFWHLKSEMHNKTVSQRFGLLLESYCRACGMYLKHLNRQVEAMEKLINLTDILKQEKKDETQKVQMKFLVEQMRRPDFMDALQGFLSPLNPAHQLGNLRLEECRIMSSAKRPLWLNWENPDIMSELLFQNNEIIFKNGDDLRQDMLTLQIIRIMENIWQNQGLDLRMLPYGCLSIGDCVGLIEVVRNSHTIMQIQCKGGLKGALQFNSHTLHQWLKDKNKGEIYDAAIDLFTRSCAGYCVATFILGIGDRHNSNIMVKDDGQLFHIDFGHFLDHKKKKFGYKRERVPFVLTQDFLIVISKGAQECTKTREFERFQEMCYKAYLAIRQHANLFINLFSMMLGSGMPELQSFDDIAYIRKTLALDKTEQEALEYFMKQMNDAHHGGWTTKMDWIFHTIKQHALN

Compound	CC50 (Huh-7) [µM]	IC50 (dengue virus type 2 [1]; [21]) [µM]	IC50 (Zika virus) [µM]	selectivity ratio at 72 h [2]	selectivity ratio at 72 h [3]	further results
CNc1nc(Nc2cccc(F)c2)c2nc[nH]c2n1	84	9.3	14.7	9	6	–
CNc1nc(Nc2cccc(C(F)(F)F)c2)c2nc[nH]c2n1	–	3.5	–	57	–	IC50 (West Nile virus [4]; huh-7): Not Active; CC50 [5]: 200 µM; IC50 (dengue virus type 2 [6]): 4.9 µM; selectivity ratio at 72 h [7]: 41
CNc1nc(Nc2cccc(C(=O)OC)c2)c2nc[nH]c2n1	–	18	8	11	25	CC50 [5]: 200 µM
OCCNc1nc(Nc2cccc(C(F)(F)F)c2)c2nc[nH]c2n1	50	4.5	10.6	11	5	IC50 (West Nile virus [8]): 1.5 µM; IC50 (West Nile virus [4]; [22]): 1.9 µM; selectivity ratio at 48 h [9]: 26; selectivity ratio at 48 h [10]: 33
COC(=O)c1cccc(Nc2nc(NCCOc3ccccc3)nc3[nH]cnc23)c1	100	–	8.2	–	12	IC50 (dengue virus type 2 [1]; huh-7): Not Active
Fc1cccc(/N=N/c2nc(NCCOc3ccccc3)nc3[nH]cnc23)c1	18.5	4	2.8	5	7	IC50 (West Nile virus [8]): 0.6 µM; activity at 10 min, 5 µM (CDK9/cyclin T1): > 98%; IC50 [11]: Not Active; activity at 10 min, 5 µM [12]: 78%; IC50 (West Nile virus [4]; [22]): 0.6 µM; selectivity ratio at 48 h [9]: 28; activity at 10 min, 5 µM [13]: 89%; activity at 10 min, 5 µM [14]: > 98%; Activity [15]: Active; activity at 10 min, 5 µM [16]: > 98%; IC50 [17]: > 100 µM; IC50 [18]: > 100 µM; IC50 [19]: 226 µM; selectivity ratio at 48 h [10]: 30; IC50 [20]: > 100 µM
CNc1nc(Nc2cccc(C(=O)O)c2)c2nc[nH]c2n1	–	–	33.5	–	6	CC50 [5]: 200 µM; IC50 (dengue virus type 2 [1]; huh-7): Not Active
COC(=O)c1cccc(Nc2nc(NCCO)nc3[nH]cnc23)c1	–	17.5	6.2	11	32	CC50 [5]: 200 µM
O=C(O)c1cccc(Nc2nc(NCCOc3ccccc3)nc3[nH]cnc23)c1	–	28.2	29	7	7	CC50 [5]: 200 µM
Oc1ccc(Nc2nc(NCCOc3ccccc3)nc3[nH]cnc23)cc1O	–	–	25	–	8	CC50 [5]: 200 µM; IC50 (dengue virus type 2 [1]; huh-7): Not Active
COc1cc(Nc2nc(NCCOc3ccccc3)nc3[nH]cnc23)cc(OC)c1OC	7.5	–	–	–	–	–
FC(F)(F)c1cc(/N=N/c2nc(NCCOc3ccccc3)nc3[nH]cnc23)cc(C(F)(F)F)c1	7.5	–	–	–	–	–
FC(F)(F)c1cccc(Nc2nc(NCCOc3ccccc3)c3nc[nH]c3n2)c1	6	–	–	–	–	–
Fc1cc(F)cc(/N=N/c2nc(NCCOc3ccccc3)nc3[nH]cnc23)c1	12	–	–	–	–	–
FC(F)(F)c1ccc(/N=N/c2nc(NCCOc3ccccc3)nc3[nH]cnc23)cc1	8	–	–	–	–	–
FC(F)(F)c1cc(NNc2nc(NCCOc3ccccc3)nc3[nH]cnc23)cc(C(F)(F)F)c1	5	–	–	–	–	–
Nc1ncnc2c1ncn2[C@@H]1O[C@H](C[C@@H](N)CC[C@H](N)C(=O)O)[C@@H](O)[C@H]1O [SINEFUNGIN]	–	–	–	–	–	IC50 ([11]; read-out: IC50): 1.18 µM; IC50 [19]: 0.63 µM
Fc1cc(F)cc(NNc2nc(NCCOc3ccccc3)nc3[nH]cnc23)c1	8.5	–	–	–	–	–
FC(F)(F)c1cccc(NNc2nc(NCCOc3ccccc3)nc3[nH]cnc23)c1	7.5	–	–	–	–	–
OCCNc1nc(Nc2cccc(F)c2)c2nc[nH]c2n1	136	29.8	8.9	5	15	–
FC(F)(F)c1ccc(NNc2nc(NCCOc3ccccc3)nc3[nH]cnc23)cc1	8	–	–	–	–	–
Oc1cccc(Nc2nc(NCCOc3ccccc3)nc3[nH]cnc23)c1	–	–	–	–	–	activity at 10 min, 5 µM (CDK9/cyclin T1): > 98%; activity at 10 min, 5 µM [14]: 65%
Fc1cccc(Nc2nc(NCCOc3ccccc3)c3nc[nH]c3n2)c1	8	–	–	–	–	–
